The values below come from ChEMBL document CHEMBL3098097, “Design, synthesis and evaluation of 7-azaindazolyl-indolyl-maleimides as glycogen synthase kinase-3β (GSK-3β) inhibitors” (Eur J Med Chem, 2013).

By IC50 is commonly meant the concentration that gives 50% inhibition. One may read the inhibition as the drop in the measured response relative to a control, in per cent.

Calls of active or inactive are those of the source. The calls are words filed in the database; no cut-off is given here.

For test [1], the target named is T1, Glycogen synthase kinase-3 beta (Homo sapiens, UniProt P49841). Description: Inhibition of recombinant GST-tagged GSK-3beta (unknown origin) expressed in Escherichia coli BL21 assessed as phosphate incorporation in CREB.
Target sequence in this assay (P49841 whole entry): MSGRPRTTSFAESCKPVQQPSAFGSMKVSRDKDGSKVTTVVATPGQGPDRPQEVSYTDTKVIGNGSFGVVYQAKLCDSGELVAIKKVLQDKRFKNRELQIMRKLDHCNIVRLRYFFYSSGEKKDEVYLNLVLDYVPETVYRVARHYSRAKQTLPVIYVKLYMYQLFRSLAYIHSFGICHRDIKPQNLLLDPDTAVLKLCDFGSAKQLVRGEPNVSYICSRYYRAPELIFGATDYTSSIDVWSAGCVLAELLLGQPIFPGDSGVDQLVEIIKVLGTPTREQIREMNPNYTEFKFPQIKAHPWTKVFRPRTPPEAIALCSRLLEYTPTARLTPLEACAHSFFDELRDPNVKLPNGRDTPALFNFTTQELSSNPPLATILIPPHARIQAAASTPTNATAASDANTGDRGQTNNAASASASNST
For test [2], the target named is T1, Glycogen synthase kinase-3 beta. The experiment in a line: Inhibition of recombinant GST-tagged GSK-3beta (unknown origin) expressed in Escherichia coli BL21 assessed as phosphate incorporation in CREB at 20 ug/mL relative to control. The method in brief: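 GST-GSK-3β expressed in E. coli BL21-CodonPlus (DE3), purified by GSTrap and thrombin-cleaved. Activity measured by Z'-LYTE kinase assay at 50 nM final enzyme. Run in triplicate with blanks subtracted. Activity given as pmol phosphate incorporated into CREB per minute or as percent of maximal activity.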
Target sequence in this assay (P49841 whole entry, looked up): as the sequence (P49841 whole entry) above

Test [3] shares this target. Description: Inhibition of GSK-3beta in human SH-SY5Y cells assessed as reduction of amyloid beta (25 to 35)-induced Tau hyperphosphorylation at Ser396 at 10 uM incubated for 1 hr prior to amyloid beta (25 to 35) induction measured after 6 hrs by Western blotting analysis. The format is cell-based. The method in brief: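 SH-SY5Y cells (ATCC) in 1:1 DMEM:Ham's F12 with 10% FBS and 1% penicillin/streptomycin, 5% CO2. Grown to ~80% confluence, serum-deprived 12 h, inhibitor added 1 h before Aβ25–35 for another 6 h. Lysed in SDS loading buffer, run on 10% SDS-PAGE, blotted to PVDF, probed with rabbit anti-Tau pS396, ECL detection.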
Target sequence in this assay (P49841 whole entry, looked up): as the sequence (P49841 whole entry) above
(In western blotting, separated proteins are transferred to a membrane and probed.)

The target in test [4] is T2, Protein kinase C epsilon type (Homo sapiens, UniProt Q02156).
T2 sequence (Q02156 whole entry): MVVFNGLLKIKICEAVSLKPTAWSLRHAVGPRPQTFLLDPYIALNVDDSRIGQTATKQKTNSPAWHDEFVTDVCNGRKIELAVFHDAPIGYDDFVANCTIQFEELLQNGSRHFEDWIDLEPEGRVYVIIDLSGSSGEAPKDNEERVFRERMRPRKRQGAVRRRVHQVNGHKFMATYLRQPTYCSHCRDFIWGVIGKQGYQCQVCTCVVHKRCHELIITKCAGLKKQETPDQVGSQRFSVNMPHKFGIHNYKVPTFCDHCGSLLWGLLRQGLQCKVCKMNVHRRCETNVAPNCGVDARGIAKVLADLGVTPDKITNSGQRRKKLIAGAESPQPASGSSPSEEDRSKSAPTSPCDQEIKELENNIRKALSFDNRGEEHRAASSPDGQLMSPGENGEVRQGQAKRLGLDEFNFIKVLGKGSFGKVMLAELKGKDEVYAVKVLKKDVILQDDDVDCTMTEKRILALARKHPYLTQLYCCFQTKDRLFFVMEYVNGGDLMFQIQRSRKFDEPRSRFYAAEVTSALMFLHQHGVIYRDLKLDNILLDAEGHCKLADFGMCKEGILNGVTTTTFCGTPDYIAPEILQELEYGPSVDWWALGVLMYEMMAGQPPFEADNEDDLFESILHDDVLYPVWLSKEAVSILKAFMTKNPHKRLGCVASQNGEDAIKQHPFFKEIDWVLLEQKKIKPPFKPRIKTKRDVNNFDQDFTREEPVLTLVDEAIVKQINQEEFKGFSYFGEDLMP
Description: Inhibition of recombinant PKCE (unknown origin) expressed in baculovirus expression system.

For test [5], the target named is T3, Inhibitor of nuclear factor kappa-B kinase subunit beta (Homo sapiens, UniProt O14920).
T3 sequence (O14920 whole entry): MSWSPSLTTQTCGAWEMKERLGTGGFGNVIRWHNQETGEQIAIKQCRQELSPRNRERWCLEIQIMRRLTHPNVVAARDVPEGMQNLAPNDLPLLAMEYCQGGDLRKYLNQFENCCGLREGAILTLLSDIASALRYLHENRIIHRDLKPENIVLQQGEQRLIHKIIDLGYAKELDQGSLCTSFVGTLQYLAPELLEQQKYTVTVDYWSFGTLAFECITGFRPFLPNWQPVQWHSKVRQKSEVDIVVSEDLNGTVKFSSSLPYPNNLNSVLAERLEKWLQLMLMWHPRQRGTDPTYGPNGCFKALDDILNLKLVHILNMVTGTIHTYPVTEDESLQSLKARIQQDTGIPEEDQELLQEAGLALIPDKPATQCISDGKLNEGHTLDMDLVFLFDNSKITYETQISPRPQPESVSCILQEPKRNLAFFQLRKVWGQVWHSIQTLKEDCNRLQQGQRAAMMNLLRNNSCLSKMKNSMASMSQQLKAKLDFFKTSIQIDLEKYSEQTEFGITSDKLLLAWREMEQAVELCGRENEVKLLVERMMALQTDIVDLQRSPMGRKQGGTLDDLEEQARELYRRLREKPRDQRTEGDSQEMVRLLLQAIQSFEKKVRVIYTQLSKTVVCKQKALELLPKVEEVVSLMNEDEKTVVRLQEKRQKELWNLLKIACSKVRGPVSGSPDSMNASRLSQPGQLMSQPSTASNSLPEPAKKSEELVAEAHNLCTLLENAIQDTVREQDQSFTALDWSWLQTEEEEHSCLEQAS
The experiment in a line: Inhibition of recombinant IKK2 (unknown origin) expressed in baculovirus expression system. In a few lines:
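Recombinant kinase expressed in the Bac-to-Bac baculovirus system, tested in a Z'-LYTE kinase assay kit.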

In a further test the target is T4, Aurora kinase A (Homo sapiens, UniProt O14965).
T4 sequence (O14965 whole entry): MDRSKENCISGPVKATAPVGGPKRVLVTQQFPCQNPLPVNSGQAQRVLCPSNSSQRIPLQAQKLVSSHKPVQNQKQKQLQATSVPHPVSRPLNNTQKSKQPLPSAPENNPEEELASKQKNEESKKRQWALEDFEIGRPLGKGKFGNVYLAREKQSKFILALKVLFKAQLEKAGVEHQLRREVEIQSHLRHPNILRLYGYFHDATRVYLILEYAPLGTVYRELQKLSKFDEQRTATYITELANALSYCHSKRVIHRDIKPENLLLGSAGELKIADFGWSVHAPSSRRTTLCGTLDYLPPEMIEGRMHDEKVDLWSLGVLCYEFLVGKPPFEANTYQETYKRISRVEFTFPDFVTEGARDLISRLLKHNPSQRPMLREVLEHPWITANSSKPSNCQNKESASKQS
Description: Inhibition of recombinant aurora kinase A (unknown origin) expressed in Escherichia coli. The method in brief: (§1)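 E. coli-expressed recombinant kinase tested in a Z'-LYTE kinase assay kit.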

Test [6] concerns the target Dual specificity mitogen-activated protein kinase kinase 1 (Homo sapiens, UniProt Q02750). Description: Inhibition of recombinant MEK1 (unknown origin) expressed in Escherichia coli. The method in brief: as §1
In test [7] the target is Mitogen-activated protein kinase 3 (Homo sapiens, UniProt P27361). The experiment in a line: Inhibition of recombinant ERK1 (unknown origin) expressed in Escherichia coli. In a few lines:
as §1

Dual specificity mitogen-activated protein kinase kinase 1, sequence (Q02750 whole entry): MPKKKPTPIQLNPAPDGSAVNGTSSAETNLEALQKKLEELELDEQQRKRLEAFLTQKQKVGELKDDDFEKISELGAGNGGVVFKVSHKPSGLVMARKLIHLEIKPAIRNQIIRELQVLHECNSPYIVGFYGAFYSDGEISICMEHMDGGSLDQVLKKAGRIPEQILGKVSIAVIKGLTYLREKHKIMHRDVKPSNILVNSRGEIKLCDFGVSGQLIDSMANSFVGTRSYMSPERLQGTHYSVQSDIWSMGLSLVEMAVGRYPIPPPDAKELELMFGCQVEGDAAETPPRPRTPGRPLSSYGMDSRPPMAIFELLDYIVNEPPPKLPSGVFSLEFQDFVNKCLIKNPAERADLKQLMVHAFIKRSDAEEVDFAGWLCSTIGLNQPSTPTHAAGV
Mitogen-activated protein kinase 3, sequence (P27361 whole entry): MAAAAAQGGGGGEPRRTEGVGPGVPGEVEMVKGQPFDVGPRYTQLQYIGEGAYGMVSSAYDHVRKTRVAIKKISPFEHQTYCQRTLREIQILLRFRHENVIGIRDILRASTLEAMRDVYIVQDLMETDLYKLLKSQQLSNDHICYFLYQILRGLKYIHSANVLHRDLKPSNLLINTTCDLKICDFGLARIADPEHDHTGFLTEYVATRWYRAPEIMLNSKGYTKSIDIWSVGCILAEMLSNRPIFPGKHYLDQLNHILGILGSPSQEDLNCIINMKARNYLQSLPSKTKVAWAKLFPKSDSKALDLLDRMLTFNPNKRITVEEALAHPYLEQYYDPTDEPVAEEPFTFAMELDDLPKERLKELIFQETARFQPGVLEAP

For `Cn1cc(C2=C(c3nn(CCCCn4ccnc4)c4ncccc34)C(=O)NC2=O)c2ccccc21`, in test [1], the concentration for half-maximal inhibition (IC50) came to 0.96 µM.
Turning to `O=C1C(c2c[nH]c3ccccc23)=C(c2n[nH]c3ncccc23)C(=O)N1c1ccccc1`, the inhibition in test [2] worked out at 4.14%.
Same read-out and setting: the result for `COC(=O)CN1C(=O)C(c2c[nH]c3ccccc23)=C(c2n[nH]c3ncccc23)C1=O` reads 51.5%.
Turning to `Cn1cc(C2=C(c3nn(CCCn4ccnc4)c4ncccc34)C(=O)NC2=O)c2ccccc21`, the concentration for half-maximal inhibition (IC50) in test [1] was 4.89 µM.
Same read-out and setting: in the case of `Cn1cc(C2=C(c3n[nH]c4ncccc34)C(=O)NC2=O)c2ccccc21` it was 12.3 µM.
Same read-out and setting: in the case of `C=CCn1cc(C2=C(c3nn(CCCN4CCOCC4)c4ncccc34)C(=O)NC2=O)c2ccccc21` it was 0.96 µM.
`O=CNN1C(=O)C(c2c[nH]c3ccccc23)=C(c2n[nH]c3ncccc23)C1=O`: the inhibition in test [2] is -7.42%.
Turning to `NC(=S)NN1C(=O)C(c2c[nH]c3ccccc23)=C(c2n[nH]c3ncccc23)C1=O`, the inhibition in test [2] turned out to be 33.7%.
In the case of `Cn1cc(C2=C(c3nn(CCCN4CCOCC4)c4ncccc34)C(=O)NC2=O)c2ccccc21`, the inhibition result in test [3] is “Active”. In addition, in test [1], the half-inhibitory concentration (IC50) is 0.75 µM.
With `CN(C)CCCn1nc(C2=C(c3cn(C)c4ccccc34)C(=O)NC2=O)c2cccnc21`, the half-inhibitory concentration (IC50) in test [1] was 5.69 µM.
Take `O=C1NC(=O)C(c2nn(CCCN3CCOCC3)c3ncccc23)=C1c1c[nH]c2ccccc12`: the inhibition result in test [3] is “Active”. Moreover, the IC50 in test [1] was found to be 0.83 µM.
In the case of `Cn1cc(C2=C(c3nn(CCN4CCOCC4)c4ncccc34)C(=O)NC2=O)c2ccccc21`, the IC50 was more than 40 µM in test [4]; more than 40 µM in test [5]; more than 40 µM at Aurora kinase A; more than 40 µM in test [6]; 0.36 µM in test [1]; more than 40 µM in test [7]. Besides, in test [3], the inhibition entry is “Active”.
Turning to `CN1CCN(CCCn2nc(C3=C(c4cn(C)c5ccccc45)C(=O)NC3=O)c3cccnc32)CC1`, the concentration for half-maximal inhibition (IC50) in test [1] was determined as 3.34 µM.
Same read-out and setting: the result for `Cn1cc(C2=C(c3nn(CCCN4CCCCC4)c4ncccc34)C(=O)NC2=O)c2ccccc21` reads 2.66 µM; that for `C=Cn1cc(C2=C(c3nn(CCCN4CCOCC4)c4ncccc34)C(=O)NC2=O)c2ccccc21`, 8.84 µM.
Take `NC(=O)NN1C(=O)C(c2c[nH]c3ccccc23)=C(c2n[nH]c3ncccc23)C1=O`: the inhibition in test [2] is -6.81%.
With `Cn1cc(C2=C(c3nn(CCCO)c4ncccc34)C(=O)NC2=O)c2ccccc21`, the inhibition result in test [3] was “Active”. Also, the IC50 in test [1] was found to be 1.09 µM.
Turning to `O=C1NC(=O)C(c2nn(CCCN3CCOCC3)c3ncccc23)=C1c1cn(Cc2ccccc2)c2ccccc12`, the IC50 in test [1] stood at 1.9 µM.
As for `O=C1NC(=O)C(c2nn(CCCN3CCOCC3)c3ncccc23)=C1c1cn(CCCn2ccnc2)c2ccccc12`, the inhibition result in test [3] is “inactive”. For the same compound, in test [1], the half-inhibitory concentration (IC50) came to 0.68 µM.
Consider `Cn1cc(C2=C(c3nn(CCCCN4CCOCC4)c4ncccc34)C(=O)NC2=O)c2ccccc21`, for which the IC50 in test [1] was 0.46 µM.
For `CC(C)n1cc(C2=C(c3nn(CCCN4CCOCC4)c4ncccc34)C(=O)NC2=O)c2ccccc21`, the IC50 is more than 40 µM in test [4]; more than 40 µM in test [5]; more than 40 µM at Aurora kinase A; more than 40 µM in test [6]; 0.38 µM in test [1]; more than 40 µM in test [7]. The inhibition entry in test [3] is “Active”.
For the compound `CC(C)CN1C(=O)C(c2c[nH]c3ccccc23)=C(c2n[nH]c3ncccc23)C1=O`, the inhibition in test [2] stood at 45.7%.
Same read-out and setting: the result for `NN1C(=O)C(c2c[nH]c3ccccc23)=C(c2n[nH]c3ncccc23)C1=O` reads 28.6%.
Turning to `O=C1NC(=O)C(c2nn(CCCN3CCOCC3)c3ncccc23)=C1c1cn(CCCN2CCOCC2)c2ccccc12`, in test [3], the inhibition result is “inactive”. Moreover, the concentration for half-maximal inhibition (IC50) in test [1] worked out at 1.29 µM.
For `O=C1NC(=O)C(c2n[nH]c3ncccc23)=C1c1c[nH]c2ccccc12`, in test [1], the concentration for half-maximal inhibition (IC50) is 7.31 µM.
`Cn1cc(C2=C(c3nn(CCn4ccnc4)c4ncccc34)C(=O)NC2=O)c2ccccc21`: the IC50 in test [4] is more than 40 µM; in test [5], more than 40 µM; on Aurora kinase A it was more than 40 µM; in test [6], more than 40 µM; in test [1] it was 0.81 µM; in test [7], more than 40 µM. In addition, in test [3], the inhibition result is “Active”.
